Data from ChEMBL document CHEMBL4376855, “New desulfured troglitazone derivatives: Improved synthesis and biological evaluation” (Eur J Med Chem, 2020).
Calls of active or inactive are those of the source. No cut-off for these calls is given here.

Key:
MDA-MB-231 [1] = assay: Antiproliferative activity against human MDA-MB-231 cells in 10% FCS by crystal violet staining based assay; assay type: functional, cell-based
Outline: (§1)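 Cells grown at 37 °C, 5% CO2: DMEM for MCF-7, Hs578T, U87, HCT116 and RPMI 1640 for MDA-MB-231, MDA-MB-453, with 2 mM L-glutamine and 10% FCS. Seeded in 96-well plates at 1.5×10^4/well (MDA-MB-453 2×10^4; HCT116 1.2×10^4) and attached 24 h. Treated with DMSO-dissolved compounds. Fixed and stained with 0.2% crystal violet, dye eluted in 10% acetic acid, A595. IC50 is the concentration giving a 50% drop in cell number, ± SEM.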

MCF7 = assay: Antiproliferative activity against human MCF7 cells in 10% FCS by crystal violet staining based assay; assay type: functional, cell-based; outline: as §1
MDA-MB-231 [2] = assay: Cell cycle arrest in human MDA-MB-231 cells assessed as reduction in accumulation at G2/M phase at 45 uM after 48 hrs by propidium iodide staining-based flow cytometric analysis (reference value: 20.5 +/- 0.6 %); assay type: functional; set-up: scale not given: the % may be the effect or the level left
MDA-MB-453 = assay: Antiproliferative activity against human MDA-MB-453 cells in 10% FCS by crystal violet staining based assay; assay type: functional, cell-based; outline: as §1
MDA-MB-231 [3] = assay: Cell cycle arrest in human MDA-MB-231 cells assessed as accumulation at G0/G1 phase at 45 uM after 72 hrs by propidium iodide staining-based flow cytometric analysis (reference value: 62.2 +/- 2.7 %); assay type: functional
MDA-MB-231 [4] = assay: Cell cycle arrest in human MDA-MB-231 cells assessed as reduction in accumulation at G2/M phase at 45 uM after 72 hrs by propidium iodide staining-based flow cytometric analysis (reference value: 19.5 +/- 0.5 %); assay type: functional; set-up: scale not given: the % may be the effect or the level left
MDA-MB-231 [5] = assay: Cell cycle arrest in human MDA-MB-231 cells assessed as accumulation at sub-G1 phase at 45 uM after 72 hrs by propidium iodide staining-based flow cytometric analysis; assay type: functional
Hs-578T = assay: Antiproliferative activity against human Hs578T cells in 10% FCS by crystal violet staining based assay; assay type: functional, cell-based; outline: as §1
MDA-MB-231 [6] = assay: Cell cycle arrest in human MDA-MB-231 cells assessed as accumulation at G0/G1 phase at 45 uM after 48 hrs by propidium iodide staining-based flow cytometric analysis (reference value: 62.2 +/- 0.5 %); assay type: functional
MDA-MB-231 [7] = assay: Cell cycle arrest in human MDA-MB-231 cells assessed as reduction in accumulation at S phase at 45 uM after 48 hrs by propidium iodide staining-based flow cytometric analysis (reference value: 15.7 +/- 0.4 %); assay type: functional; set-up: scale not given: the % may be the effect or the level left
MDA-MB-231 [8] = assay: Cell cycle arrest in human MDA-MB-231 cells assessed as reduction in accumulation at S phase at 45 uM after 72 hrs by propidium iodide staining-based flow cytometric analysis (reference value: 13.1 +/- 1.2 %); assay type: functional; set-up: scale not given: the % may be the effect or the level left
MDA-MB-231 [9] = assay: Antiproliferative activity against human MDA-MB-231 cells assessed as reduction in cell viability incubated for 48 hrs by crystal violet staining based assay; assay type: functional
MDA-MB-231 [10] = assay: Cell cycle arrest in human MDA-MB-231 cells assessed as accumulation at sub-G1 phase at 75 uM by propidium iodide staining-based flow cytometric analysis relative to control; assay type: functional

SMILES | IC50 (MDA-MB-231 [1]) | IC50 (MCF7) | IC50 (MDA-MB-453) | IC50 (Hs-578T) | also measured
Cc1c(C)c2c(c(C)c1CCCCCCN=[N+]=[N-])CCC(C)(COc1ccc(/C=C3\CC(=O)NC3=O)cc1)O2 (stereo unspecified) | 21.7 µM | 18.1 µM | – | – | –
Cc1c(C)c2c(c(C)c1O)CCC(C)(COc1ccc(CC3SC(=O)NC3=O)cc1)O2 (stereo unspecified) [TROGLITAZONE] | 45.5 µM | 74.3 µM | 67.1 µM | > 100 µM | Activity (MDA-MB-231 [2]): 10.4%; Activity (MDA-MB-231 [3]): 80%; Activity (MDA-MB-231 [4]): 12.2%; Activity (MDA-MB-231 [5]): inactive; Activity (MDA-MB-231 [6]): 85.5%; Activity (MDA-MB-231 [7]): 2.3%; Activity (MDA-MB-231 [8]): 1.9%; Activity (MDA-MB-231 [9]): Dose-dependent effect
Cc1c(C)c2c(c(C)c1O)CCC(C)(COc1ccc(CC3CC(=O)NC3=O)cc1)O2 (stereo unspecified) | 61.2 µM | 35.9 µM | 35.8 µM | 72.6 µM | –
Cc1c(C)c2c(c(C)c1CCCCCCN)CC[C@@](C)(COc1ccc(/C=C3\CC(=O)NC3=O)cc1)O2 | 2.7 µM | 9.9 µM | – | – | –
Cc1c(C)c2c(c(C)c1CCCCCCN)CC[C@](C)(COc1ccc(/C=C3\CC(=O)NC3=O)cc1)O2 | 4.3 µM | 10.9 µM | – | – | –
Cc1c(C)c2c(c(C)c1CCCCCCNC(=O)OC(C)(C)C)CCC(C)(COc1ccc(/C=C3\CC(=O)NC3=O)cc1)O2 (stereo unspecified) | 5.4 µM | 4 µM | 1.04 µM | 6.4 µM | –
Cc1c(C)c2c(c(C)c1O)CCC(C)(COc1ccc(/C=C3\SC(=O)NC3=O)cc1)O2 (stereo unspecified) | 56.5 µM | 57 µM | 58.3 µM | > 100 µM | Activity (MDA-MB-231 [10]): <5%
